The text below walks through data of ChEMBL document CHEMBL1143242, “Specific small-molecule activator of Aurora kinase A induces autophosphorylation in a cell-free system” (J Med Chem, 2008).

The source made the active and inactive calls. No cut-off for these calls is given here.

In data set [1] the target is T1, Aurora kinase A (Homo sapiens) (UniProt O14965).
T1 sequence (whole entry): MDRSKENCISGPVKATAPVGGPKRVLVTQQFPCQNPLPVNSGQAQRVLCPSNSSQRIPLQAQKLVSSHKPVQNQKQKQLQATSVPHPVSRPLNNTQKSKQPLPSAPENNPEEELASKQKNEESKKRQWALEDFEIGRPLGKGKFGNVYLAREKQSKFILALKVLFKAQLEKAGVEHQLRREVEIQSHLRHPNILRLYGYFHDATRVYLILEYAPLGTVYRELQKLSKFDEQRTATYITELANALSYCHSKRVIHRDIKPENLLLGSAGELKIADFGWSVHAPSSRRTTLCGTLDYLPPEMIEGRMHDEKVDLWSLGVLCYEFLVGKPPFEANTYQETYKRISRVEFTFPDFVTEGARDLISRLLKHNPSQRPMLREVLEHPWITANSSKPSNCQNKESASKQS
Nature of the data set: Binding affinity to human AURA expressed in baculovirus in presence of anacardic acid. In outline: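 Baculovirus-expressed, C-terminally His6-tagged AURA purified on Ni-NTA. Intrinsic fluorescence quenching was read at 301 nm (excitation 280 nm), with inner-filter correction. Ka came from double-reciprocal FR and the Chipman method.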

For data set [2], the target named is T1, Aurora kinase A (Homo sapiens). Nature of the data set: Binding affinity to human AURA expressed in baculovirus. In outline: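 Baculovirus-expressed, C-terminally His6-tagged AURA purified on Ni-NTA. Excitation was at 280 nm and quenching of intrinsic fluorescence was read at 301 nm, with inner-filter correction. FR came from a double-reciprocal plot, and Ka was calculated by the Chipman method.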

Data set [3] concerns the target Aurora kinase B (Homo sapiens) (UniProt Q96GD4). Nature of the data set: Activation of human AURB mediated histone H3 phosphorylation by phosphoimager analyzer. In outline: (§1)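 Compound (5–50 µM, in DMSO) preincubated 5 min at 30 °C, then [γ-32P]ATP added for 10 min. 25% TCA precipitation, 15% SDS-PAGE, autoradiography; phosphoimager quantitation of relative intensity versus DMSO control.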

For data set [4] the target is unchanged. Nature of the data set: Activation of human AURB autophosphorylation activity. Summed up:
(§2)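 Autophosphorylation read from the same gels: 1.5 µg histone H3 with AURA (40 ng) or AURB (120 ng) and [γ-32P]ATP, with or without compound at 25 and 50 µM in DMSO. Reactions precipitated with 25% TCA, resolved on 15% SDS-PAGE, then autoradiographed.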

The target in data set [5] is T1, Aurora kinase A (Homo sapiens). Nature of the data set: Binding affinity to human AURA expressed in baculovirus in presence of ATP.
Data set [6] shares this target. Nature of the data set: Activation of human AURA autophosphorylation activity. Summed up: as §2
Data set [7] shares this target. Nature of the data set: Activation of human AURA mediated histone H3 phosphorylation by phosphoimager analyzer. In outline:
as §1

Data set [8] has the same target. Nature of the data set: Activation of human AURA activity expressed in baculovirus cells by time course assay.
For data set [9] the target is unchanged. Description: Activation of human AURA assessed as histone H3 phosphorylation. In outline: as §1
Substrate in data set [10]: C=CC/C=C\C/C=C\CCCCCCCc1cccc(O)c1C(=O)O
Nature of the data set: Ratio of Kcat for human AURA to Km for human AURA. Summed up:
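AURA kinase assay with H3 substrate, with increasing [γ-32P]ATP (2.5–15 µM) in the presence of DMSO or 50 µM compound; 5 min 30 °C preincubation, 10 min reaction, TCA precipitation, PAGE and phosphoimager quantitation. Km, Vmax and kcat fitted from activity against ATP concentration.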

Substrate in data set [11]: C=CC/C=C\C/C=C\CCCCCCCc1cccc(O)c1C(=O)O
Description: Activity of human AURA expressed in baculovirus at 50 uM by phosphorimager analyzer. In outline: as §1

Chain of Aurora kinase B (Homo sapiens) (Q96GD4 whole entry): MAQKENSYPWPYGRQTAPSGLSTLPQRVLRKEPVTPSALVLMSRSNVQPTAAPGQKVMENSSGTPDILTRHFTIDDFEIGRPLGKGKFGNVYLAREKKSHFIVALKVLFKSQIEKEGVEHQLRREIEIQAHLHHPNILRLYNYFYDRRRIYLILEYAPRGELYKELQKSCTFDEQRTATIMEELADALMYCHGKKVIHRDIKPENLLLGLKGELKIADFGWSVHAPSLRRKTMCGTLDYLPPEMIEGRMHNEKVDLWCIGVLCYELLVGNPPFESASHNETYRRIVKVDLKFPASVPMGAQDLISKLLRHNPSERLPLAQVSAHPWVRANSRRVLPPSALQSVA

For the molecule `Nc1ncnc2c1ncn2[C@@H]1O[C@H](COP(=O)(O)OP(=O)(O)OP(=O)(O)O)[C@@H](O)[C@H]1O`, the Ka in [1] was 27.5 nM⁻¹; in [2], 5.7 µM⁻¹.

Take `C=CC/C=C\C/C=C\CCCCCCCc1cccc(O)c1C(=O)O`: the result in data set [3] and in [4] was inactive. The Ka in [5] was determined as 10.1 µM⁻¹; in data set [2], 5.2 µM⁻¹. Besides, the outcome in data set [6], in [7] and in data set [8] was Active. Moreover, in data set [9], the Activity result is “Dose-dependent effect”.

B1: Aurora kinase A (Homo sapiens), O14965 (protein)
chain: T1 sequence (whole entry)
On to B1, for which the specificity constant (kcat/Km) (usually the second-order rate constant that governs catalysis at low substrate concentration) in data set [10] came out at 6990 M⁻¹ s⁻¹. Also, in [11], the Km (as a rule, the substrate concentration at which the rate is half of its maximum) was found to be 40.2 mM; the maximum rate (Vmax) (commonly the rate approached at saturating substrate) came to 62.5 mmol/min/mg; the kcat (as a rule, the maximal rate divided by the concentration of active sites) came to 282 s⁻¹.
